Experimental data taken from PMC4398655 (Bioorganic & medicinal chemistry, 2015).
“Also recorded” adds a separate entry of the source. Where two headings read alike, the source gives them in different places.

Experiments:
[1] = test system: HCT-116 colon cancer cells; settings: 10 μM for 72 h, relative percent cell viability only; cited from earlier work
[2] = test system: MCF-7 breast cancer cells; settings: 10 μM for 72 h, relative percent cell viability only; cited from earlier work
[3] = test system: PC-3 prostate cancer cells; settings: 10 μM for 72 h, relative percent cell viability only; cited from earlier work
[4] = test system: six human cancer cell lines (HCT-116, S1, DU-145, PC-3, MDA-MB-231, MCF-7); assay: MTT cell cytotoxicity assay, panel of cancer cell lines; format: cell-based; settings: for IC50: Homo sapiens
Procedure, shortened: (§1)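 Cell lines grown as adherent monolayers in DMEM with 10% FBS at 37°C, 5% CO2. Trypsinised cells seeded at 5×10^3 cells/well and exposed to test compound at 0.1 to 100 μM for 72 h. MTT (4 mg/ml) added for 4 h, formazan dissolved in DMSO, and absorbance read at 570 nm. IC50 derived from survival curves by the Bliss method. Mean±SD from at least three experiments, each in triplicate.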

[5] = test system: HCT-116 colon cancer cells; assay: Morphological analysis by microscopy, HCT-116; format: cell-based, human; settings: 68 h
Procedure, shortened: (§2)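 Cells from the MTT setup, with and without test compound, were photographed at 68 h on an inverted microscope for each triplicate treatment. Images for the different concentrations were compared double-blind for cell size, shape and number.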

[6] = test system: PC-3 prostate cancer cells; assay: Morphological analysis by microscopy, PC-3; format: cell-based, human; settings: 68 h
Procedure, shortened: as §2

[7] = test system: PC-3 prostate cancer cells; assay: MTT cell cytotoxicity assay, PC-3; format: cell-based; settings: Homo sapiens, 72 h, read-out: IC50 ± SD, PC3
Procedure, shortened: as §1

[8] = test system: HEK293/pcDNA3.1 human primary embryonic kidney cells; assay: MTT cell cytotoxicity assay, HEK293/pcDNA3.1; format: cell-based; settings: HEK293, 72 h, read-out: IC50 ± SD, HEK 293/pcDNA.3.1
Procedure, shortened: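 Empty-vector-transfected HEK293 cells, grown adherent in DMEM + 10% FBS at 37°C, 5% CO2, were trypsinised and seeded at 5×10³ cells/well. Test compound was added at 0.1–100 μM for 72 h. MTT solution (4 mg/ml) was then added for 4 h, and formazan was dissolved in DMSO and read at 570 nm. IC50 was derived from survival curves by the Bliss method; mean±SD from ≥3 experiments, each in triplicate.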

[9] = test system: ABCB1 (P-glycoprotein, MDR1); assay: MTT cell cytotoxicity assay, ABCB1 overexpressing cells; format: cell-based; settings: human, HEK293/ABCB1 cells (P-glycoprotein overexpressing)
[10] = read-out: mean IC50 values in all the cancer cell lines tested

CC(=O)/C=C(O)/C=C/c1ccc(O)c(O)c1 [VA-1, Hispolon]
activity against HCT-116 (previous study) [1]: active
activity against MCF-7 (previous study) [2]: active
activity against PC-3 (previous study) [3]: active

COc1cc(/C=C/C(=O)CC(C)=O)ccc1O [VA-2, hispolon methyl ether]
IC50 ([4]; read-out: observed mean IC50 values in colon and prostate cancer cell lines): 1.4 to 6.3 µM
activity against HCT-116 (previous study) [1]: active
morphological analysis (cell number, cell size) ([5]; 1 μM): marked reduction of cell number; also recorded: significant reduction of cell number
morphological analysis (cell number, cell size) ([6]; 1 μM): marked reduction of cell number; also recorded: significant reduction of cell number
activity against MCF-7 (previous study) [2]: active
activity against PC-3 (previous study) [3]: active

CC(=O)CC(=O)/C=C/c1ccc(O)cc1 [VA-3, dehydroxy hispolon]
activity against HCT-116 (previous study) [1]: active
activity against MCF-7 (previous study) [2]: active
activity against PC-3 (previous study) [3]: active

Cc1cc(/C=C/c2ccc(O)c(O)c2)on1 [VA-7]
IC50 [4, 10]: 3.3 to 10.7 µM

COc1ccc(/C=C/c2cc(C)n[nH]2)cc1 [VA-15, (E)-5-(4-methoxystyryl)-3-methyl-1H-Pyrazole]
IC50 [4, 10]: 3.3 to 10.7 µM

COc1cc(CCC(=O)CC(C)=O)ccc1O [VA-16]
activity (inhibition of cell survival) in the tested concentration range ([4]; MTT, concentrations up to 100 μM): no significant activity
morphological characteristics ([5]; concentrations up to 100 μM): no significant change
morphological characteristics ([6]; concentrations up to 100 μM): no significant change
IC50 [7]: > 100 µM

COc1ccc(CCC(=O)CC(C)=O)cc1 [VA-18, 6-(4-methoxyphenyl)hexane-2,4-dione]
IC50 [8]: 50.2 ± 8.9 µM
IC50 at 72 h [9]: 51.2 ± 10.3 µM
